inhibition, IC50 and Activity data for 1 molecule are collected here from ChEMBL document CHEMBL4321879, “Novel Class of Colony-Stimulating Factor 1 Receptor Kinase Inhibitors Based on an o-Aminopyridyl Alkynyl Scaffold as Potential Treatment for Inflammatory Disorders” (J Med Chem, 2020).

The term inhibition denotes the relative decrease from the control value, in per cent. The term IC50 denotes the concentration needed to halve the response being measured.

In data set [1] the target is c-KIT (Homo sapiens, UniProt P10721). The data set is described as follows: Inhibition of recombinant human N-terminal GST-tagged c-KIT (544 to end residues) expressed in baculovirus infected Sf21 insect cells at 1000 nM using poly (Glu, Tyr)4:1 as substrate measured after 1 hr by ELISA relative to control. The settings on record: probe poly (Glu, Tyr)4:1. Summed up: (§1)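 Recombinant kinase was incubated with compound in reaction buffer containing 5 μM ATP, in wells precoated with poly(Glu,Tyr) 4:1, for 1 h at 37 °C. Phosphorylation was detected by ELISA.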
(In general: An ELISA detects its analyte on a solid surface through an enzyme-linked reagent.)

The target in data set [2] is Tyrosine-protein kinase ITK/TSK (Homo sapiens) (UniProt Q08881). The data set is described as follows: Inhibition of recombinant human N-terminal His6-tagged ITK (352 to 617 residues) expressed in baculovirus infected Sf21 insect cells at 100 nM using poly (Glu, Tyr)4:1 as substrate measured after 1 hr by ELISA relative to control. Summed up: (§2)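 ELISA kinase assay: recombinant kinase added to wells precoated with poly(Glu,Tyr)4:1 and incubated with compound in reaction buffer containing 5 μM ATP, 37 °C for 1 h; wells then washed before antibody detection.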

Data set [3] addresses Epidermal growth factor receptor (Homo sapiens) (UniProt P00533). As to the kind of experiment: Inhibition of recombinant human N-terminal GST-tagged EGFR (696 to end residues) expressed in baculovirus infected Sf21 insect cells at 100 nM using poly (Glu, Tyr)4:1 as substrate measured after 1 hr by ELISA relative to control. Summed up:
as §1

The target in data set [4] is Fibroblast growth factor receptor 1 (Homo sapiens, UniProt P11362). The data set is described as follows: Inhibition of recombinant human N-terminal GST-tagged FGFR1 (456 to 765 residues) expressed in baculovirus infected Sf21 insect cells at 100 nM using poly (Glu, Tyr)4:1 as substrate measured after 1 hr by ELISA relative to control. Summed up:
as §1

The target of data set [5] is Fibroblast growth factor receptor 2 (Homo sapiens, UniProt P21802). As to the kind of experiment: Inhibition of recombinant human N-terminal His6-tagged FGFR2 (456 to 770 residues) expressed in baculovirus infected Sf21 insect cells using poly (Glu, Tyr)4:1 as substrate measured after 1 hr by ELISA. Summed up: as §1
In data set [6] the test system is Mus musculus. As to the kind of experiment: Antiinflammatory activity in BALB/c mouse assessed as reduction in LPS-induced IL6 production at 20 to 40 mg/kg, po pretreated for 4 hrs followed by LPS-stimulation and measured after 3 hrs by ELISA. The format is functional, organism-based. Summed up:
(§3)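 Female BALB/c mice, 8 weeks old, n = 6 per group, dosed orally at 20 or 40 mg/kg in 0.5% CMC-Na/0.25% Tween-80 4 h before ip LPS 5 mg/kg. Orbital-sinus blood was taken at 1.5 h (TNF-α) and 3 h (IL-6). Serum cytokines measured by ELISA. Mean ± SEM, one-way ANOVA with Dunnett's test.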

For data set [7], the system named is Mus musculus. The data set is described as follows: Antiinflammatory activity in BALB/c mouse assessed as reduction in LPS-induced TNFalpha production at 20 to 40 mg/kg, po pretreated for 4 hrs followed by LPS-stimulation and measured after 1.5 hrs by ELISA. The format is functional, organism-based. Summed up: as §3
Data set [8] deals with Fibroblast growth factor receptor 3 (Homo sapiens, UniProt P22607). The data set is described as follows: Inhibition of recombinant human N-terminal His6-tagged FGFR3 (447 to 761 residues) expressed in baculovirus infected Sf21 insect cells using poly (Glu, Tyr)4:1 as substrate measured after 1 hr by ELISA. Summed up: as §1
Data set [9] concerns the target Receptor tyrosine-protein kinase erbB-2 (Homo sapiens) (UniProt P04626). As to the kind of experiment: Inhibition of recombinant Erbb2 (unknown origin) at 100 nM using poly (Glu, Tyr)4:1 as substrate measured after 1 hr by ELISA relative to control. Summed up:
as §1

Data set [10] deals with Vascular endothelial growth factor receptor 1 (Homo sapiens) (UniProt P17948). The data set is described as follows: Inhibition of recombinant human VEGFR1 expressed in Spodoptera frugiperda insect cells at 100 nM using poly (Glu, Tyr)4:1 as substrate measured after 1 hr by ELISA relative to control. Summed up: as §2
In data set [11] the target is Vascular endothelial growth factor receptor 2 (Homo sapiens) (UniProt P35968). As to the kind of experiment: Inhibition of recombinant human VEGFR2 (D1-7) expressed in Spodoptera frugiperda insect cells at 100 nM using poly (Glu, Tyr)4:1 as substrate measured after 1 hr by ELISA relative to control. Summed up: as §2
For data set [12], the target named is Proto-oncogene tyrosine-protein kinase Src (Homo sapiens) (UniProt P12931). The data set is described as follows: Inhibition of recombinant human full-length N-terminal His6-tagged Src expressed in Sf21 insect cells at 1000 nM using poly (Glu, Tyr)4:1 as substrate measured after 1 hr by ELISA relative to control. Summed up:
as §2

The target in data set [13] is Insulin-like growth factor 1 receptor (Homo sapiens) (UniProt P08069). As to the kind of experiment: Inhibition of recombinant human N-terminal His6-tagged IGF1R (959 to end residues) expressed in baculovirus infected Sf21 insect cells at 1000 nM using poly (Glu, Tyr)4:1 as substrate measured after 1 hr by ELISA relative to control. Summed up:
as §2

The target in data set [14] is Macrophage colony-stimulating factor 1 receptor (Mus musculus) (UniProt P09581). The data set is described as follows: Inhibition of CSF1R in CSF1-stimulated mouse RAW264.7 cells assessed as reduction in AKT phosphorylation preincubated for 6 hrs followed by CSF1 stimulation and measured after 20 mins by Western blot analysis. The data set is classed as cell-based. Summed up: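 RAW264.7 cells were plated in six-well plates overnight, treated with compound for 6 h, then stimulated with CSF-1 100 ng/mL for 20 min. Lysates were normalized by BCA, run on 10% SDS-PAGE, and blotted with antibodies to phospho-CSF1R (Tyr723), CSF1R, phospho-Akt (Ser473), Akt and actin.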

For data set [15], the target named is Fibroblast growth factor receptor 4 (Homo sapiens, UniProt P22455). As to the kind of experiment: Inhibition of recombinant human N-terminal His6-tagged FGFR4 (442 to 755 residues) expressed in baculovirus infected Sf21 insect cells using poly (Glu, Tyr)4:1 as substrate measured after 1 hr by ELISA. Summed up:
as §2

The target in data set [16] is Platelet-derived growth factor receptor beta (Homo sapiens) (UniProt P09619). The data set is described as follows: Inhibition of recombinant human N-terminal His6-tagged PDGFRbeta (557 to end residues) expressed in baculovirus infected Sf21 insect cells at 1000 nM using poly (Glu, Tyr)4:1 as substrate measured after 1 hr by ELISA relative to control. Summed up: as §2

Data set [17] addresses FLT3 (Homo sapiens, UniProt P36888). The data set is described as follows: Inhibition of recombinant human N-terminal GST-tagged FLT3 (564 to end residues) expressed in Sf21 insect cells at 100 nM using poly (Glu, Tyr)4:1 as substrate measured after 1 hr by ELISA relative to control. The following applies: probe poly (Glu, Tyr)4:1. Summed up: as §1
Data set [18] has as its target Insulin receptor (Homo sapiens) (UniProt P06213). The data set is described as follows: Inhibition of recombinant human N-terminal His6-tagged IR (1005 to 1310 residues) expressed in baculovirus infected Sf21 insect cells at 100 nM using poly (Glu, Tyr)4:1 as substrate measured after 1 hr by ELISA relative to control. Summed up: as §2

Activity calls are given as the source filed them. The calls are words filed in the database; no cut-off is given here.

Receptor tyrosine-protein kinase erbB-2 (Homo sapiens), sequence (P04626 whole entry): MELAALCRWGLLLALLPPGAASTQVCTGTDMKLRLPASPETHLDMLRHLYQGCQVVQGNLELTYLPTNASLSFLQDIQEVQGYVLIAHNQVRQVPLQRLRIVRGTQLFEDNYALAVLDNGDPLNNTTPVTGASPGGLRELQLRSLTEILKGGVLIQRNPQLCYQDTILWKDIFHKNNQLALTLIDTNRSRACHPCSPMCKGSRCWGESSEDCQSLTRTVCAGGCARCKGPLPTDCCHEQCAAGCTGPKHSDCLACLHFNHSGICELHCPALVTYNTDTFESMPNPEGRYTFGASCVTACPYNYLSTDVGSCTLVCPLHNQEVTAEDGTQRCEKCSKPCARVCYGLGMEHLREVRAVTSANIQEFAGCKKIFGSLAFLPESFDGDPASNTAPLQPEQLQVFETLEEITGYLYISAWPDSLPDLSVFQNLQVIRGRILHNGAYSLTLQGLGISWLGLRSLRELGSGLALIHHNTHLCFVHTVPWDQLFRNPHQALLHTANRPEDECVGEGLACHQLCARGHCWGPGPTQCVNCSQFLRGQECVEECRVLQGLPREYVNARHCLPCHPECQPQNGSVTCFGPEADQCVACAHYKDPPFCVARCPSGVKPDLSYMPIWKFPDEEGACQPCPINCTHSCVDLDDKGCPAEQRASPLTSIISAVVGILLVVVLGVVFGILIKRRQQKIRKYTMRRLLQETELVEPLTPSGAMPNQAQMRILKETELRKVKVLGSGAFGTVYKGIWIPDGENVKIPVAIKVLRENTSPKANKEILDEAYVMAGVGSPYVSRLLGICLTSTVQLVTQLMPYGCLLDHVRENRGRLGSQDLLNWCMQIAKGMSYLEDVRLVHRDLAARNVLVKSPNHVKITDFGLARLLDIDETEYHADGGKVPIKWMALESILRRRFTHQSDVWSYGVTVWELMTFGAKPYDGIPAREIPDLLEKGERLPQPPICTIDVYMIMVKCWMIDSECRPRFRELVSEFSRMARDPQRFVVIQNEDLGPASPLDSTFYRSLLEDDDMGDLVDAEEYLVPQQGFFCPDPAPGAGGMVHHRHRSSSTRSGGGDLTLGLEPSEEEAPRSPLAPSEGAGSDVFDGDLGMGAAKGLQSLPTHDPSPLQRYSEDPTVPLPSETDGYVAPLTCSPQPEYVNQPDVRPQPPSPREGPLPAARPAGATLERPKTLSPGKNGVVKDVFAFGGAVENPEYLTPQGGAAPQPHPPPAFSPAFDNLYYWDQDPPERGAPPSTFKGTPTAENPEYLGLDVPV
Fibroblast growth factor receptor 3, sequence (P22607 whole entry, the tested form may be a part): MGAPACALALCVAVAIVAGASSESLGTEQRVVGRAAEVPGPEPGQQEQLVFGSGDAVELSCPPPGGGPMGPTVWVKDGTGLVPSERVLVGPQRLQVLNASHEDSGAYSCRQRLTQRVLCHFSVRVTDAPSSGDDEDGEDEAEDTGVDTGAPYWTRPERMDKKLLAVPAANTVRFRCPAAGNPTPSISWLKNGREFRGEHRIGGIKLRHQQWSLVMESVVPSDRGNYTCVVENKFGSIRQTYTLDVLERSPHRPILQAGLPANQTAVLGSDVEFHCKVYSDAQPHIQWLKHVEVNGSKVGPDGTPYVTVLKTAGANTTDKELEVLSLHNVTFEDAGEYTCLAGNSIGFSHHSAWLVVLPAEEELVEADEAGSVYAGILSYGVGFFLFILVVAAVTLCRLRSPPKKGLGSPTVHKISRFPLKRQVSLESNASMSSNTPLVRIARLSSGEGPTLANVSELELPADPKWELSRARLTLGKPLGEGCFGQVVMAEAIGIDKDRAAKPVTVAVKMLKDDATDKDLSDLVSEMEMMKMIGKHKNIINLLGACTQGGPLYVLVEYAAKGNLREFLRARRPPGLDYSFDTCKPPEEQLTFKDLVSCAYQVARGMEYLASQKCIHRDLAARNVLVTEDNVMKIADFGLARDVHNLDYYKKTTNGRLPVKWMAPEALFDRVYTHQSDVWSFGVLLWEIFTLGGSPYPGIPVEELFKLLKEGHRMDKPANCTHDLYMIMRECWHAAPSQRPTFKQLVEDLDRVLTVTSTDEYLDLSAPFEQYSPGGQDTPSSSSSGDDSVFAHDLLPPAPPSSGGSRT
Insulin receptor (Homo sapiens), sequence (P06213 28-758 limits assumed): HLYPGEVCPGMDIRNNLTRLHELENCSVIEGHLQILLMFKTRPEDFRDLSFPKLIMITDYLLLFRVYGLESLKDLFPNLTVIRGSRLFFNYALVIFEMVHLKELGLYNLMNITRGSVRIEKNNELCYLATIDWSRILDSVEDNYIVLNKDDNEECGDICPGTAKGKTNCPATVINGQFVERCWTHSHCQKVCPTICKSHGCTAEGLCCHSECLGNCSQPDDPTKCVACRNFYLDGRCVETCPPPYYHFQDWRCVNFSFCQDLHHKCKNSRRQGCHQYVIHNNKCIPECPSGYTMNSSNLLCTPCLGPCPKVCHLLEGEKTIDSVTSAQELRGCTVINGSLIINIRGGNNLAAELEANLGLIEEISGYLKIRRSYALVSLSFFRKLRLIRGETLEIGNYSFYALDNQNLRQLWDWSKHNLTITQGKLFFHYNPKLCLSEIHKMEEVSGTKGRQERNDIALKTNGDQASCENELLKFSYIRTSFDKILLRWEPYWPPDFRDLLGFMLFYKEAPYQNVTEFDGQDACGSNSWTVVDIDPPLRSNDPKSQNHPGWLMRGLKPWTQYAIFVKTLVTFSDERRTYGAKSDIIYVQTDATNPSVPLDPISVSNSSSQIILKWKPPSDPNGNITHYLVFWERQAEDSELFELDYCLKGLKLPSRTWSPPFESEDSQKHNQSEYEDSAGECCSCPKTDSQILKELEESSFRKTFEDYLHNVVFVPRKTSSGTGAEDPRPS
Insulin receptor (Homo sapiens), sequence (P06213 763-1382 limits assumed): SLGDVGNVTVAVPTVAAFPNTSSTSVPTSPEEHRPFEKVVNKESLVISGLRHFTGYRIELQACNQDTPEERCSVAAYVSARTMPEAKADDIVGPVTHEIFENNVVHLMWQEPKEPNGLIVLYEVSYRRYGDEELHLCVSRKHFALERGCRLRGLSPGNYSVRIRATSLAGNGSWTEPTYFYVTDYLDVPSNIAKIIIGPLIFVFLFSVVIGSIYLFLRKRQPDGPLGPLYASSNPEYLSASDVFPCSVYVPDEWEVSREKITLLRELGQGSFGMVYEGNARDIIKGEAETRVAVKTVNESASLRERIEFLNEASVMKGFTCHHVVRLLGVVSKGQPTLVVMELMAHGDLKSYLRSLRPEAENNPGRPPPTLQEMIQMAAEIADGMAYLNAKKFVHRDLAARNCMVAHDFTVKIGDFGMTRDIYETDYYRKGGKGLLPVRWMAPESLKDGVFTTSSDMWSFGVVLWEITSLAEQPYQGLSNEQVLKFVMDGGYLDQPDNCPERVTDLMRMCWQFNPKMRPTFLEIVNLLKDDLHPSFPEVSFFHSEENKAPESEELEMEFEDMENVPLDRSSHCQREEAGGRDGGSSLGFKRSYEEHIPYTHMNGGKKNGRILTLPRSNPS
Epidermal growth factor receptor (Homo sapiens), sequence (P00533 whole entry): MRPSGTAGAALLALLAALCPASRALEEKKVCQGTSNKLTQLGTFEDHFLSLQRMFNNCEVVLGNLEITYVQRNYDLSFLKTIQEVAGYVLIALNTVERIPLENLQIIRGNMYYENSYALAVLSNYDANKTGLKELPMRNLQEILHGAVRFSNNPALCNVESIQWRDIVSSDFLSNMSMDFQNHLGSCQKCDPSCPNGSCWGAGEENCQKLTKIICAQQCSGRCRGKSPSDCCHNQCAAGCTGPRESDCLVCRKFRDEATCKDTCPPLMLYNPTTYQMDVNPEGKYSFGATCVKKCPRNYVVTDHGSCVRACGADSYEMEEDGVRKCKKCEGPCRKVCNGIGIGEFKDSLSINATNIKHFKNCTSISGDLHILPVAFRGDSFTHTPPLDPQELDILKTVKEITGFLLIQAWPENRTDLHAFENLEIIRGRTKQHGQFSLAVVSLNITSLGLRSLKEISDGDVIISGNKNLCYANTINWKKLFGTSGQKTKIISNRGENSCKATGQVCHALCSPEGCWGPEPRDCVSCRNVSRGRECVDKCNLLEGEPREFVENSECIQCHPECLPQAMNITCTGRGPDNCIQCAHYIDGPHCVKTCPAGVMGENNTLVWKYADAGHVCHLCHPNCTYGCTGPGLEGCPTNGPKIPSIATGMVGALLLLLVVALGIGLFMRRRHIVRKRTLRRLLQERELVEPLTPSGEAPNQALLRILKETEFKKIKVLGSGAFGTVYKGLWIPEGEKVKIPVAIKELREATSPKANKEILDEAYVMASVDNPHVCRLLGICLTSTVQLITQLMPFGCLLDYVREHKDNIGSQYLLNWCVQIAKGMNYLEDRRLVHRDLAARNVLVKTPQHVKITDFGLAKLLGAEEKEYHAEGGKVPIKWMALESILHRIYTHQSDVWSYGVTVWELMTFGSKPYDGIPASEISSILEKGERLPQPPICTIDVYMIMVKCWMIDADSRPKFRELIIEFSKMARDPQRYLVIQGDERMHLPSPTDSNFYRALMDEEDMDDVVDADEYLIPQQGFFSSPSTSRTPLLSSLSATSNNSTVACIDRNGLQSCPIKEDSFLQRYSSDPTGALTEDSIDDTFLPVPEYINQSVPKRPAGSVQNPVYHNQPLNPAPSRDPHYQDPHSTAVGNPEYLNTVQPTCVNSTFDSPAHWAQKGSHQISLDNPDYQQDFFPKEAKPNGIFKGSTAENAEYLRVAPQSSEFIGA

For `Cc1ccc(C(=O)Nc2ccc(Cl)cc2)cc1C#Cc1cc(-c2cnn(C)c2)cnc1N`, the inhibition at 1 h, 1 µM in data set [1] was determined as 98.2%. The inhibition in [2] came out at 4.2%; in data set [3], 7.4%; in data set [4], 0%; in [9], 8.8%; in [10], 78.5%; in data set [11] it was 83.6%. The inhibition in [12] is 72.8%; in data set [13], 0%; in data set [14], “Dose-dependent effect”; in [16] it was 87.9%; in data set [18], 2.1%. Also, the IC50 in data set [5], in [8] and in data set [15] was above 1000 nM in each case. Also, the outcome in data set [6] and in data set [7] was Active. Also, in [17], the inhibition at 1 h, 0.1 µM was 0%.
